E-selectin induc: induces E-selectin expression in human endothelial cells; P16581; HUVEC E-selectin immunofluorescence imaging; normalized: neutral wells 0, TNF-alpha wells 100; activation, % at 7.58 µM; 260,000 tested, 0.37% active;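 active = mean E-selectin-positive cell signal at least 10% of the positive control, reached in at least 60% of replicates, without over 20% cell loss; inconclusive = no rule given, readout overlaps actives, possibly toxicity-flagged; inactive = the rest, including those meeting only one limit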
Target sequence (P16581 whole entry, looked up): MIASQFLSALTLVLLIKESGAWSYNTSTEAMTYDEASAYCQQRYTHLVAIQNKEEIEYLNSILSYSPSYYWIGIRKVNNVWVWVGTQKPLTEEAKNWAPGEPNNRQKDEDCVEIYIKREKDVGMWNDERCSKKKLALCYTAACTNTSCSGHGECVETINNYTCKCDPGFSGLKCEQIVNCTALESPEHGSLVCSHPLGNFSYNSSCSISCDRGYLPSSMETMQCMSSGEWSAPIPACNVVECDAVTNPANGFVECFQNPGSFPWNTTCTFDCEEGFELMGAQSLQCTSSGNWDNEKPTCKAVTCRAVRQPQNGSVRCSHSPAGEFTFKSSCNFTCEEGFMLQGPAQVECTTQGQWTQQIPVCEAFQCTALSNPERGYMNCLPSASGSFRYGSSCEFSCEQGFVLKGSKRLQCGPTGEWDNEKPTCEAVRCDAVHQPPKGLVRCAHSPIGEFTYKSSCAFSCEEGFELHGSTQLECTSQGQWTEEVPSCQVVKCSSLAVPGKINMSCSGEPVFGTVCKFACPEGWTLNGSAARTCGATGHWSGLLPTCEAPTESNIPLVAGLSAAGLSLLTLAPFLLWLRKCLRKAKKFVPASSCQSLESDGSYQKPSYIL
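Read-out: % PE-positive cells | Test system: HUVEC | Doses: One compound dose added by pin transfer | Buffer or medium: EGM-2 over gelatin coat | Signal: Immunofluorescence imaging | Benchmarks: TNF-alpha, DMSO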
DENV2 CPE rescue: DENV2-induced cell death inhibition; DENV2-infected cells, cytopathic effect rescue, plate reader; CPE inhibition, % at 9.99 µM; 350,000 tested, 1.7% active; AID 651640; in the data active = CPE inhibition above about 20%, passing the limit was not always enough; inconclusive = no clear call, values can overlap the other calls; tested in BHK-21 cells;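 note: 0% = median of neutral control wells and 100% = median of positive control wells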
Cneo AK release: Cryptococcus neoformans lysis via adenylate kinase release. lysis activity, % at 15 µM. 360,000 tested, 0.2% active. AID 651654. C. neoformans lysis, adenylate kinase release luminescence, 4 h; normalised: neutral wells 0, clomiphene wells 100;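 active = mean lysis activity across replicates of at least 80%, whatever share of replicates individually reach that level; inactive = mean lysis activity below 80%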
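Test system: log-phase Cryptococcus neoformans yeast cells; Quantity: yeast cell density of 5 × 10^6 cells/mL; Buffer or medium: YPD; Doses: single compound concentration per well; Timing: 4 h at 37 °C static, read 1 h later; Measured by: AK luminescence; Read-out basis: lysis from increased AK signal; Control set: Clomiphene as positive control.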
Ecoli rRNA inh: inhibitors of bacterial rRNA selective over humanized ribosomes | E. coli WT GFP vs humanized-ribosome RFP mutants, fluorescence, 24 h; hits give low values; DMSO median 0, no signal -100 | GFP signal change (wild-type ribosome), % (concentration not given with the values) | 350,000 tested, 1.6% active;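 active = significant combined selectivity score with lowered wild-type GFP, culture density cut under 30%, mutant RFP and density less affected; inactive = any of these conditions unmet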
miR-122 sensor: inhibitors of miR-122 in Huh7 cells; 340,000 tested, 0.3% active; AID 602342; activation (reporter increase), % at 12.5 µM; Huh7 miR-122 Renilla luciferase sensor, 48 h; neutral wells = 0, positive control = 100;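 active = mean replicate activation score at least 90 and every replicate individually at or above 90; inconclusive = only one of the two criteria met; inactive = neither criterion met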;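 note: higher luciferase means less miR-122 activity so hits act as miR-122 inhibitors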
* marks the source's active call; other numbers are inactive results; ! = a repeat was not active; [ ] = another dose, or the depositor's remark. A selection: hits, their analogues and other compounds. The true share with any hit is near 3.1%.

For Oc1ccc(Cl)cc1CNCc1ccc(F)c(F)c1 the results were E-selectin induc 0.0, DENV2 CPE rescue 0.9, Cneo AK release -7.0, Ecoli rRNA inh -10.8 and miR-122 sensor -3.5.
COc1ccccc1NS(=O)(=O)c1c(C)[nH]c(C)c1C(=O)N1CCCC1 was read as E-selectin induc 49.8*, DENV2 CPE rescue -1.1, Cneo AK release 2.6, Ecoli rRNA inh 9.0 and miR-122 sensor -0.1.
COCC(=O)Nc1ccc2c(c1)OC[C@H](C)N(C(=O)Cc1cccnc1)C[C@@H](C)[C@H](OC)CN(C)C2=O was read as E-selectin induc -0.1, DENV2 CPE rescue 26.4* and Ecoli rRNA inh 2.2.
For CCCC(=O)Nc1ccc2c(c1)OC[C@@H](C)N(Cc1ccccn1)C[C@@H](C)[C@H](OC)CN(C)C2=O the results were E-selectin induc 0.1, DENV2 CPE rescue 1.2, Cneo AK release 94.4* and Ecoli rRNA inh -2.0.
Screening C[C@H](CO)N1C[C@H](C)[C@@H](CN(C)Cc2ccccc2)Oc2c(NS(C)(=O)=O)cccc2C1=O returned E-selectin induc -0.2, DENV2 CPE rescue 39.1*!, Cneo AK release -3.1, Ecoli rRNA inh 0.4 and miR-122 sensor 52.5[16.7 µM].
O=C(NCC1CCCN1S(=O)(=O)c1cccs1)C(=O)Nc1ccccc1 (centres undefined) was read as DENV2 CPE rescue 8.4, Cneo AK release -6.1, Ecoli rRNA inh -4.2 and miR-122 sensor 0.1.
For C[C@H]1CCCCO[C@@H](CN(C)Cc2ccncc2)[C@@H](C)CN([C@@H](C)CO)C(=O)c2cc(NC(=O)Nc3ccccc3)ccc2O1 the results were E-selectin induc -0.1, DENV2 CPE rescue -3.8, Cneo AK release 99.5*, Ecoli rRNA inh -0.9 and miR-122 sensor -6.2[16.7 µM].
Screening C[C@H](CO)N1C[C@H](C)[C@H](CN(C)C(=O)NC2CCCCC2)Oc2ccc(NC(=O)Cn3cnnn3)cc2C1=O returned DENV2 CPE rescue 99.0*, Cneo AK release 53.2, Ecoli rRNA inh 1.5 and miR-122 sensor 0.0[16.7 µM].
`COc1ccc(-c2nc3ccc(C)cn3c2CC2CCCCC2)cc1OC` gave E-selectin induc 0.4, DENV2 CPE rescue -0.6, Cneo AK release 17.4, Ecoli rRNA inh -29.4* and miR-122 sensor 2.8.
Screening COc1ccc(CN2CCN(c3nc4ccccc4s3)CC2)cc1 returned DENV2 CPE rescue 14.2, Cneo AK release -0.2, Ecoli rRNA inh -1.8 and miR-122 sensor -1.7.
Screening C[C@@H]1CCCCO[C@@H](CN(C)C(=O)Nc2ccc(F)cc2)[C@H](C)CN([C@@H](C)CO)C(=O)c2cc(NC(=O)c3ccccc3)ccc2O1 returned E-selectin induc 0.0, DENV2 CPE rescue -9.8, Cneo AK release 52.2, Ecoli rRNA inh -1.6 and miR-122 sensor -3.6[16.7 µM].
For C[C@H](NC(=O)[C@@H]1[C@@H](CO)[C@@H]2Cn3c(cccc3=O)[C@H]1N2Cc1ccccc1)c1ccccc1 the results were E-selectin induc -0.4, DENV2 CPE rescue -5.7, Cneo AK release -7.9, Ecoli rRNA inh 0.6 and miR-122 sensor 0.1[16.7 µM].
COc1ccc(S(=O)(=O)Nc2cccc3c2O[C@H](CN(C)S(=O)(=O)c2ccc(Cl)cc2)[C@H](C)CN([C@@H](C)CO)C3=O)cc1 was read as E-selectin induc 0.0, DENV2 CPE rescue -6.6, Cneo AK release -3.0, Ecoli rRNA inh 1.1 and miR-122 sensor -4.4[16.7 µM].
Screening CCCC[n+]1ccn(-c2nc3ccccc3nc2[N-]S(=O)(=O)c2ccccc2)c1 returned Cneo AK release 2.5, Ecoli rRNA inh 14.4 and miR-122 sensor 4.7.
Screening Cc1noc(C)c1NC(=O)Nc1cccc2c1O[C@@H](CN(C)S(=O)(=O)c1cn(C)cn1)[C@@H](C)CN([C@@H](C)CO)C2=O returned E-selectin induc -0.1, DENV2 CPE rescue 26.6*, Cneo AK release 104.6*, Ecoli rRNA inh 1.6 and miR-122 sensor 0.5[16.7 µM].
CN(C)c1ccc(/C(=N\O)C(F)(F)F)cc1 was read as DENV2 CPE rescue 4.5, Cneo AK release -0.2, Ecoli rRNA inh -30.9* and miR-122 sensor 1.2.
`NC(=O)c1cc([N+](=O)[O-])ccc1Nc1ccccc1` gave E-selectin induc -0.1, DENV2 CPE rescue 13.8, Cneo AK release -3.9 and Ecoli rRNA inh 11.8.
Screening CCC(=O)N[C@@H]1C=C[C@H](CC(=O)NCC2CCCCC2)O[C@@H]1CO returned E-selectin induc -0.4, DENV2 CPE rescue inconclusive, Cneo AK release -0.2, Ecoli rRNA inh 2.1 and miR-122 sensor -12.6[16.7 µM].
C[C@H]1CN([C@@H](C)CO)C(=O)c2cccc(NC(=O)Nc3ccccc3)c2O[C@@H]1CN(C)S(=O)(=O)c1cn(C)cn1 was read as E-selectin induc 0.0, DENV2 CPE rescue 46.6*, Cneo AK release 2.4, Ecoli rRNA inh 0.2 and miR-122 sensor 5.1[16.7 µM].
Screening COc1ccc(F)cc1S(=O)(=O)NC1CC(C)(C)NC(C)(C)C1 returned miR-122 sensor 0.7.
CCCNC(=O)Nc1ccc2c(c1)C(=O)N(C)C[C@H](OC)[C@@H](C)CN(C(=O)c1ccccc1F)[C@H](C)CO2 was read as E-selectin induc 0.0, DENV2 CPE rescue -0.5, Cneo AK release -2.4 and Ecoli rRNA inh 1.6.
`C[C@H]1CN([C@@H](C)CO)S(=O)(=O)c2ccc(C3=CCCC3)cc2O[C@@H]1CN(C)Cc1cccnc1` gave E-selectin induc 0.6, DENV2 CPE rescue 30.4*, Cneo AK release 0.3, Ecoli rRNA inh -30.5 and miR-122 sensor 32.3[16.7 µM].
Screening CC(C)NC(=O)Nc1ccc2c(c1)C(=O)N([C@@H](C)CO)C[C@@H](C)[C@@H](CN(C)C(=O)CCC(F)(F)F)OCCCC[C@@H](C)O2 returned E-selectin induc 0.5, DENV2 CPE rescue -4.9, Cneo AK release -0.7, Ecoli rRNA inh 1.4 and miR-122 sensor -6.8[16.7 µM].
CC1CN(S(=O)(=O)c2cccc(C(=O)N=c3sccn3C)c2)CC(C)O1 (centres undefined) was read as E-selectin induc -1.9, DENV2 CPE rescue -8.7, Cneo AK release 0.8, Ecoli rRNA inh -21.0* and miR-122 sensor 13.3.
`Nc1nn(-c2ccccc2)c(N)c1N=Nc1cccc(F)c1` gave E-selectin induc 2.3, DENV2 CPE rescue 9.8, Cneo AK release -3.0, Ecoli rRNA inh -35.8* and miR-122 sensor 20.9.
Screening O=C(C[C@H]1C=C[C@@H](NC(=O)CN2CCOCC2)[C@@H](CO)O1)NCc1cccc(F)c1 returned E-selectin induc 0.0, DENV2 CPE rescue 17.3, Cneo AK release -0.6, Ecoli rRNA inh -0.6 and miR-122 sensor 17.3[16.7 µM].
For CN(C)CCCN(C(=O)c1ccc(S(=O)(=O)N2CCc3ccccc3C2)cc1)c1nc2c(F)cccc2s1 the results were DENV2 CPE rescue -1.4, Cneo AK release 0.1 and Ecoli rRNA inh -46.7*.
Screening Cc1[nH]c2c(ccc3cccnc32)c1C returned E-selectin induc -0.1, DENV2 CPE rescue -2.2, Cneo AK release -3.6, Ecoli rRNA inh 10.4 and miR-122 sensor -2.3.
For Cc1cc(NC(=O)CSCC(=O)N(C)Cc2ccc(Cl)c(Cl)c2)no1 the results were E-selectin induc -0.8, DENV2 CPE rescue -1.0, Cneo AK release 0.7, Ecoli rRNA inh -7.0 and miR-122 sensor -4.7.
